The nature of data set [1]: Acute toxicity in ICR mouse assessed as survival rate at 50 mg/kg, ip administered for 14 days relative to control. The class given is organism-based. The conditions noted are these: in vivo.
The nature of data set [2]: Stability of compound in human HCT116 cells at 1 uM after 4 hrs by LC-MS/MS analysis. The class given is ADME, cell-based. The conditions noted are these: hct-116, 4 h.
Data set [3] concerns HCT-116. Description: Inhibition of TGF-beta1-induced increase in expression levels of vimentin protein in human HCT116 cells after 48 hrs by Western blot analysis. Format: functional, cell-based. In short, it runs like this: (§1)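 HCT-116 cells (1 × 10^6/well, plated overnight) were exposed to TGF-β1 (10 ng/mL) for 48 h, with or without test compound; vehicle was 0.1% DMSO. Lysates (20 μg/lane) were run on 7.5% SDS-PAGE and blotted to PVDF, with primary antibody overnight at 4 °C and HRP/ECL detection. Band densities were normalised to β-actin across three independent experiments.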
On the technique in general: Immunoblotting shows a protein as a band on a membrane.

In data set [4] the test system is Mus musculus. Description: Toxicity in BALB/c nude mouse assessed as reduction in body weight at 2.5 to 5 mg/kg, ip administered for 21 consecutive days. The class given is organism-based. The conditions noted are these: in vivo. In short, it runs like this:
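Male BALB/c nude mice (3−5 weeks) inoculated sc with 1 × 10^7 HCT-116 cells; at tumour volume about 75 mm3 randomized (n = 8 per group) and dosed ip daily at 2.5 or 5 mg/kg for 21 consecutive days. Body weights monitored; liver, kidney, lung and heart inspected for size and morphology at sacrifice.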

For data set [5], the system named is Mus musculus. Description: Acute toxicity in ICR mouse assessed as mortality at 50 mg/kg, ip administered for 14 days. The class given is organism-based. As to conditions: in vivo, 336 h.
Data set [6] in a line: Acute toxicity in ip dosed ICR mouse assessed as mortality after 14 days. Format: organism-based. The conditions noted are these: in vivo.
Data set [7] is described as follows: Stability of compound in intestinal fluid at pH 6.8 at 1 uM after 4 hrs by LC-MS/MS analysis.
Data set [8] relates to HCT-116. Briefly: Induction of ROS accumulation in human HCT116 cells up to 3 hrs in presence of GSH by DCFH-DA staining-based fluorescence spectrometric analysis. Format: functional, cell-based.
The nature of data set [9]: Thiol reactivity in DMSO assessed as addition reaction at C8 position at 5 mg up to 8 hrs in presence of 3.0 equiv methyl thioglycolate by 1H NMR analysis.
For data set [10], the system named is HCT-116. Description: Antimetastatic activity against human HCT116 cells xenografted in BALB/c nude mouse model assessed as reduction in lung metastatic nodules at 2 to 4 mg/kg, ip administered thrice a week for 6 consecutive weeks by H and E staining-based assay. Format: functional, organism-based. In short, it runs like this: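 BALB/c nude mice received HCT-116 cells into the tail vein, then were randomized and dosed intraperitoneally (1, 2 or 4 mg/kg) three times weekly. Body weight recorded weekly. Lungs sectioned (4 μm), H&E stained, and nodule number and area scored blinded in three sections per mouse. Nodule counts n = 4–6 per group.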

Data set [11] is described as follows: Aqueous solubility of compound by HPLC analysis. The conditions noted are these: water. The class given is physicochemical. In short, it runs like this: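 Compound shaken in pure water or 50 mM phosphate buffer pH 7.4 at 20 °C, then centrifuged. Supernatant assayed by C18 HPLC (acetonitrile–water 60/40, 1.0 mL/min, 254 nm). Triplicate.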
For data set [12], the target named is Glycogen synthase kinase-3 beta (Homo sapiens) (UniProt P49841). Briefly: Inhibition of TGF-beta1-induced GSK-3beta phosphorylation in human HCT116 cells after 48 hrs by Western blot analysis. Format: cell-based. In short, it runs like this: (§2)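 HCT-116 cells treated with or without TGF-β1 (10 ng/mL) for 48 h, with or without test agent. Lysates (20 μg/lane) run on 7.5% SDS-PAGE and transferred to PVDF. Probed for p-Akt (Ser473), Akt, p-GSK-3β (S9), GSK-3β, E-cadherin, MMP-9 and β-actin, detected by ECL. Densitometry relative to β-actin or total protein. Three independent experiments.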

Data set [13] in a line: Acute toxicity in ICR mouse assessed as survival rate at 150 mg/kg, ip administered for 14 days relative to control. The class given is organism-based. The conditions noted are these: in vivo.
Data set [14] concerns HCT-116. Description: Inhibition of TGF-beta1-induced increase in expression levels of snail protein in human HCT116 cells at 50 nM after 48 hrs by Western blot analysis. Format: functional, cell-based. In short, it runs like this: as §1
The target of data set [15] is T1, Catenin beta-1 (Homo sapiens) (UniProt P35222).
T1 sequence (whole entry): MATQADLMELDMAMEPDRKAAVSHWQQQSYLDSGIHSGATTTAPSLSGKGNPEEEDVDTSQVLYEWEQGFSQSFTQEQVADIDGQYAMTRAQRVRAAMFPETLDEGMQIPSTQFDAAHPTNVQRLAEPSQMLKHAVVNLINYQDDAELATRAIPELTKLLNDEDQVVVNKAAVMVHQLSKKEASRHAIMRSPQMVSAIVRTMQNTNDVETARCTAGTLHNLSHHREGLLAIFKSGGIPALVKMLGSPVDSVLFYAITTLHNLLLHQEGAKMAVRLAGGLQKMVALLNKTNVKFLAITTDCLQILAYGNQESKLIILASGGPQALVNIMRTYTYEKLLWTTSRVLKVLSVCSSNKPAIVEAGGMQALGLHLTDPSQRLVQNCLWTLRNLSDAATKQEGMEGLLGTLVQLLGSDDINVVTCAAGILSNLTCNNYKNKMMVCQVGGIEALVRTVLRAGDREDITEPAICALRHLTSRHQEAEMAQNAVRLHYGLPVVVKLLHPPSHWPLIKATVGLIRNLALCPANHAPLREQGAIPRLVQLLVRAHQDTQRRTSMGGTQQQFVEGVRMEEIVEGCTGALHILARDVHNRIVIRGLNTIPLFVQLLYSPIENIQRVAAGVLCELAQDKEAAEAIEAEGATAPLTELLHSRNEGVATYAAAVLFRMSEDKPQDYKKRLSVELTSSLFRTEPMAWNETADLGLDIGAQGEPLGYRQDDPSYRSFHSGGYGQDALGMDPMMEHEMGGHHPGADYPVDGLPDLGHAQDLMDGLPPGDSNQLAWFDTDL
Description: Inhibition of TGF-beta1-regulated increase in nuclear beta-catenin in human HCT116 cells at 50 nM after 48 hrs by Western blot analysis. The class given is cell-based. In short, it runs like this: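 Cytoplasmic and nuclear β-catenin were measured by Western blot in HCT-116 cells given TGF-β1 (10 ng/mL) for 48 h, with or without compound, against 0.1% DMSO vehicle. Lysates (20 μg/lane) were run on 7.5% gels and transferred to PVDF, with Lamin A among the antibodies used. Blots were read by ECL and densitometry, n = 3 independent experiments.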

The target in data set [16] is RAC-alpha serine/threonine-protein kinase (Homo sapiens) (UniProt P31749). Briefly: Inhibition of TGF-beta1-induced AKT phosphorylation in human HCT116 cells at 50 nM after 48 hrs by Western blot analysis. Format: cell-based. In short, it runs like this:
as §2

Data set [17] has as its system Mus musculus. Briefly: Toxicity in BALB/c nude mouse xenografted with human HCT116 cells assessed as mortality at 4 mg/kg, ip administered thrice a week for 6 consecutive weeks. Format: organism-based. As to conditions: in vivo. In short, it runs like this:
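Lung metastasis model: HCT-116 cells in serum-free medium injected into tail vein of BALB/c nude mice, then randomized and given vehicle or compound ip (1, 2 or 4 mg/kg) three times a week. Body weight recorded weekly, survival monitored (n = 6); mice sacrificed after 40 days and lungs examined by H&E histology.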

Data set [18] relates to HCT-116. Briefly: Inhibition of TGF-beta1-induced increase in expression levels of vimentin protein in human HCT116 cells at 50 nM after 48 hrs by Western blot analysis. The class given is functional, cell-based. In short, it runs like this: as §1

The record followed here is ChEMBL document CHEMBL4033788, “Novel Ligustrazine-Based Analogs of Piperlongumine Potently Suppress Proliferation and Metastasis of Colorectal Cancer Cells in Vitro and in Vivo” (J Med Chem, 2018).

In brackets after ≈: the same amount, converted by molar mass. Activity calls are given as the source filed them. The calls are words filed in the database; no cut-off is given here.

Glycogen synthase kinase-3 beta (Homo sapiens), sequence (P49841 whole entry, looked up): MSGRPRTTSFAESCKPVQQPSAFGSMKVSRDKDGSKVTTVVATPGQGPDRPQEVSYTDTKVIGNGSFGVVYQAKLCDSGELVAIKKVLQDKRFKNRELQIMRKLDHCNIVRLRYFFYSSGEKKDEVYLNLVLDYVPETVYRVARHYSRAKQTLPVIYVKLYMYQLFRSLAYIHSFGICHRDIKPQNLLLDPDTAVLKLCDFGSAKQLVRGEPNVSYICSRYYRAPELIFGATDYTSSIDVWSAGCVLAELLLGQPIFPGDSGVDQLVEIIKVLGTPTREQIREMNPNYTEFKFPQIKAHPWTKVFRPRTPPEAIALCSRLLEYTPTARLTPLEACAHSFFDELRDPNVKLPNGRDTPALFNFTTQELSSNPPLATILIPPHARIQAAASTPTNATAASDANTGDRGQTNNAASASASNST
RAC-alpha serine/threonine-protein kinase (Homo sapiens), sequence (P31749 whole entry): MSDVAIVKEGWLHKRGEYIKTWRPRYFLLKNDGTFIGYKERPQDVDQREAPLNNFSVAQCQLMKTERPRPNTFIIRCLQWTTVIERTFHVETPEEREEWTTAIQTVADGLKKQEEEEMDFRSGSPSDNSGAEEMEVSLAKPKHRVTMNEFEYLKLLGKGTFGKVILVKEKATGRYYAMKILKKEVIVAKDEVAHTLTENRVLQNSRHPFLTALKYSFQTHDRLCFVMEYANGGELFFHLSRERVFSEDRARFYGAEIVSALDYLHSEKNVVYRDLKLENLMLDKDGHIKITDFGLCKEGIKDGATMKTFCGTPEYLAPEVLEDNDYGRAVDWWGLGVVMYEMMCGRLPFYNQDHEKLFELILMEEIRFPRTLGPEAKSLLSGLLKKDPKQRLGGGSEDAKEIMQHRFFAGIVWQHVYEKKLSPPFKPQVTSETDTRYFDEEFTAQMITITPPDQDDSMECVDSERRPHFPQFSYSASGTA

What is called LD50 is the dose expected to kill half of the subjects tested. A word on the solubility: it is how much of the substance goes into solution per volume. Low readings indicate little dissolved substance, high ones much dissolved substance. As to `Cc1nc(C)c(/C=C/C(=O)N2CCC=C(Cl)C2=O)nc1C`, the values for the survival at 336 h in [1] and in data set [13] were 100% and 40%, respectively. Moreover, the Stability result in data set [2] and in data set [7] was “Stable” in each case. Besides, the inhibition result (with HCT-116 [3]; in data set [12]) was “Dose-dependent effect” each time. Moreover, the Activity entry in the data set on Mus musculus [4] and with Mus musculus [5] was “Non-Toxic” throughout. In addition, the LD50 at 336 h in data set [6] worked out at 148 mg/kg. The result in the data set on HCT-116 [8] was inactive. Also, the Drug metabolism result in [9] is on record as “Metabolite not detected”. In the data set on HCT-116 [10], the outcome was Active. Also, the solubility in data set [11] was determined as 22.8 µg/mL (≈ 74.7 µM).

For the compound `COc1cc(/C=C/C(=O)N2CCC=CC2=O)cc(OC)c1OC` [PIPLARTINE], the inhibition result (in the data set on HCT-116 [14]; in [15]; in data set [16]; in the data set with HCT-116 [18]) was “Active” throughout. Further, the Activity result in the data set on Mus musculus [17] was “Non-Toxic”.
